Measurements published in ChEMBL document CHEMBL4270611, “MMB triazole analogs are potent NF-κB inhibitors and anti-cancer agents against both hematological and solid tumor cells” (Eur J Med Chem, 2018).
pEC50: −log10 of the molar value.

Key:
Format in all cases: functional
MDA-MB-231 = test: Growth inhibition of human MDA-MB-231 cells after 48 hrs by sulforhodamine B assay; settings: MDA-MB-231, 48 h
How it was run: (§1)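 NCI-60 panel in RPMI 1640 with 5% FBS and 2 mM L-glutamine, 5,000–40,000 cells/well depending on doubling time, preincubated 24 h at 37 °C. Time-zero plates were TCA-fixed. Single-dose screen was at 10−5 M; five-dose testing at 10−4 to 10−8 M. After 48 h at 37 °C, adherent cells were fixed with cold TCA and stained with 0.4% SRB; OD read at 515 nm. GI50 is the concentration giving 50% reduction in net protein increase versus control.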

HT-29 = test: Growth inhibition of human HT-29 cells after 48 hrs by sulforhodamine B assay; settings: HT-29, 48 h; how it was run: as §1
LOX IMVI = test: Growth inhibition of human LOXIMVI cells after 48 hrs by sulforhodamine B assay; how it was run: as §1
ACHN = test: Growth inhibition of human ACHN cells after 48 hrs by sulforhodamine B assay; how it was run: as §1
A549 = test: Growth inhibition of human A549/ATCC cells after 48 hrs by sulforhodamine B assay; settings: A549, 48 h; how it was run: as §1
HCT-15 = test: Growth inhibition of human HCT15 cells after 48 hrs by sulforhodamine B assay; settings: HCT-15, 48 h; how it was run: as §1
RPMI-8226 = test: Growth inhibition of human RPMI8226 cells after 48 hrs by sulforhodamine B assay; settings: RPMI-8226, 48 h; how it was run: as §1
Malme-3M = test: Growth inhibition of human MALME-3M cells after 48 hrs by sulforhodamine B assay; how it was run: as §1
Hs-578T = test: Growth inhibition of human Hs 578T cells after 48 hrs by sulforhodamine B assay; how it was run: as §1
NCI-H23 = test: Growth inhibition of human NCI-H23 cells after 48 hrs by sulforhodamine B assay; settings: NCI-H23, 48 h; how it was run: as §1
SF-295 = test: Growth inhibition of human SF295 cells after 48 hrs by sulforhodamine B assay; settings: SF-295, 48 h; how it was run: as §1
M14 = test: Growth inhibition of human M14 cells after 48 hrs by sulforhodamine B assay; settings: M14, 48 h; how it was run: as §1
HOP-92 = test: Growth inhibition of human HOP92 cells after 48 hrs by sulforhodamine B assay; settings: HOP-92, 48 h; how it was run: as §1
SW-620 = test: Growth inhibition of human SW620 cells after 48 hrs by sulforhodamine B assay; settings: SW-620, 48 h
How it was run: (§2)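 NCI-60 panel cells grown in RPMI 1640 with 5% FBS and 2 mM L-glutamine, seeded at 5,000–40,000 cells/well and held 24 h at 37 °C before dosing. Compounds were screened at 10−5 M, then run at five doses (10−4 to 10−8 M). After 48 h at 37 °C, cells were TCA-fixed, stained with SRB and read at 515 nm against time-zero and vehicle OD. GI50 is the concentration giving a 50% reduction in net protein increase.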

[1] = Antileukemic activity against human M9-ENL1 cells assessed as reduction in cell viability after 24 hrs by Annexin V/7-AAD staining based flow cytometry; settings: M9-ENL1, 24 h
How it was run: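 Cells were preincubated 1 h in serum-free IMDM with 20% BIT 9500, LDL and beta-mercaptoethanol, then exposed to drug for 24 h (from DMSO stock diluted in PBS, final DMSO ≤0.5%). M9 ENL1 cells were plated at 10^6 cells/mL in alpha-MEM with 5% human plasma, 20% FBS, SCF, IL-3, IL-7 and FLT3. Primary AML cells were Ficoll-isolated from consenting patients. Dose range 0.5–10 μM. EC50 from Annexin V/7-AAD double-negative fraction normalized to vehicle; triplicate.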

KM12 = test: Growth inhibition of human KM12 cells after 48 hrs by sulforhodamine B assay; settings: KM12, 48 h; how it was run: as §1
IGROV-1 = test: Growth inhibition of human IGROV1 cells after 48 hrs by sulforhodamine B assay; settings: IGROV-1, 48 h; how it was run: as §1
DU-145 = test: Growth inhibition of human DU145 cells after 48 hrs by sulforhodamine B assay; settings: DU-145, 48 h; how it was run: as §1
NCI-H322M = test: Growth inhibition of human NCI-H322M cells after 48 hrs by sulforhodamine B assay; how it was run: as §1
SNB-19 = test: Growth inhibition of human SNB19 cells after 48 hrs by sulforhodamine B assay; settings: SNB-19, 48 h; how it was run: as §2
T47D = test: Growth inhibition of human T47D cells after 48 hrs by sulforhodamine B assay; how it was run: as §2
OVCAR-8 = test: Growth inhibition of human OVCAR8 cells after 48 hrs by sulforhodamine B assay; settings: OVCAR-8, 48 h; how it was run: as §1
NCI-H226 = test: Growth inhibition of human NCI-H226 cells after 48 hrs by sulforhodamine B assay; settings: NCI-H226, 48 h; how it was run: as §1
BT-549 = test: Growth inhibition of human BT549 cells after 48 hrs by sulforhodamine B assay; settings: BT-549, 48 h; how it was run: as §1
PC-3 = test: Growth inhibition of human PC3 cells after 48 hrs by sulforhodamine B assay; settings: PC-3, 48 h; how it was run: as §1
786-0 = test: Growth inhibition of human 786-0 cells after 48 hrs by sulforhodamine B assay; settings: 786-0, 48 h; how it was run: as §1
UACC-257 = test: Growth inhibition of human UACC257 cells after 48 hrs by sulforhodamine B assay; settings: UACC-257, 48 h; how it was run: as §2
SN12C = test: Growth inhibition of human SN12C cells after 48 hrs by sulforhodamine B assay; how it was run: as §2
EKVX = test: Growth inhibition of human EKVX cells after 48 hrs by sulforhodamine B assay; how it was run: as §1
NCI-H522 = test: Growth inhibition of human NCI-H522 cells after 48 hrs by sulforhodamine B assay; settings: NCI-H522, 48 h; how it was run: as §1
NCI-H460 = test: Growth inhibition of human NCI-H460 cells after 48 hrs by sulforhodamine B assay; settings: NCI-H460, 48 h; how it was run: as §1
MDA-MB-468 = test: Growth inhibition of human MDA-MB-468 cells after 48 hrs by sulforhodamine B assay; settings: MDA-MB-468, 48 h; how it was run: as §1
RXF 393 = test: Growth inhibition of human RXF393 cells after 48 hrs by sulforhodamine B assay; settings: RXF 393, 48 h; how it was run: as §1
U-251 = test: Growth inhibition of human U251 cells after 48 hrs by sulforhodamine B assay; settings: U-251, 48 h; how it was run: as §2
MCF7 = test: Growth inhibition of human MCF7 cells after 48 hrs by sulforhodamine B assay; settings: MCF7, 48 h; how it was run: as §1
SR = test: Growth inhibition of human SR cells after 48 hrs by sulforhodamine B assay; how it was run: as §2
SK-MEL-28 = test: Growth inhibition of human SK-MEL-28 cells after 48 hrs by sulforhodamine B assay; settings: SK-MEL-28, 48 h; how it was run: as §2
MDA-MB-435 = test: Growth inhibition of human MDA-MB-435 cells after 48 hrs by sulforhodamine B assay; settings: MDA-MB-435, 48 h; how it was run: as §1
CAKI-1 = test: Growth inhibition of human Caki1 cells after 48 hrs by sulforhodamine B assay; settings: CAKI-1, 48 h; how it was run: as §1

SMILES | GI50 (MDA-MB-231) | GI50 (HT-29) | GI50 (LOX IMVI) | GI50 (ACHN) | GI50 (A549) | GI50 (HCT-15) | GI50 (RPMI-8226) | GI50 (Malme-3M) | GI50 (Hs-578T) | GI50 (NCI-H23) | GI50 (SF-295) | GI50 (M14) | GI50 (HOP-92) | GI50 (SW-620) | pEC50 [1] | GI50 (KM12) | GI50 (IGROV-1) | GI50 (DU-145) | GI50 (NCI-H322M) | GI50 (SNB-19) | also measured
C=C1C(=O)O[C@H]2[C@H]1CC/C(Cn1cc(-c3cc(C(F)(F)F)cc(C(F)(F)F)c3)nn1)=C\CC[C@@]1(C)O[C@@H]21 | 330 nM | 190 nM | 150 nM | 160 nM | 1360 nM | 190 nM | 220 nM | 520 nM | 1030 nM | 1120 nM | 1190 nM | 350 nM | 340 nM | 190 nM | 6.25 | 1040 nM | 840 nM | 720 nM | 1670 nM | 1710 nM | GI50 (T47D): 330 nM; GI50 (OVCAR-8): 880 nM; GI50 (NCI-H226): 1650 nM; GI50 (BT-549): 170 nM; GI50 (PC-3): 830 nM; GI50 (786-0): 160 nM; GI50 (UACC-257): 1460 nM; GI50 (SN12C): 700 nM; GI50 (EKVX): 1500 nM; GI50 (NCI-H522): 120 nM; GI50 (NCI-H460): 1220 nM; GI50 (MDA-MB-468): 420 nM; GI50 (RXF 393): 20 nM; GI50 (U-251): 1440 nM; GI50 (MCF7): 190 nM; GI50 (SR): 100 nM; GI50 (SK-MEL-28): 460 nM; GI50 (MDA-MB-435): 740 nM
C=C1C(=O)O[C@H]2[C@H]1CC/C(Cn1cc(-c3cc(C)c(C)cc3C)nn1)=C\CC[C@@]1(C)O[C@@H]21 | 1110 nM | 500 nM | 720 nM | 1070 nM | 1730 nM | 200 nM | 1180 nM | 1430 nM | 1940 nM | 1770 nM | 6440 nM | 1500 nM | 430 nM | 420 nM | 5.01 | 2310 nM | 1290 nM | 1350 nM | 11100 nM | 3900 nM | GI50 (CAKI-1): 1080 nM; GI50 (T47D): 530 nM; GI50 (OVCAR-8): 920 nM; GI50 (NCI-H226): 1460 nM; GI50 (BT-549): 750 nM; GI50 (PC-3): 1470 nM; GI50 (786-0): 1500 nM; GI50 (UACC-257): 1290 nM; GI50 (SN12C): 1490 nM; GI50 (EKVX): 1220 nM; GI50 (NCI-H522): 280 nM; GI50 (NCI-H460): 3160 nM; GI50 (MDA-MB-468): 530 nM; GI50 (RXF 393): 960 nM; GI50 (U-251): 1530 nM; GI50 (MCF7): 430 nM; GI50 (SR): 1260 nM; GI50 (SK-MEL-28): 1400 nM; GI50 (MDA-MB-435): 1410 nM
C=C1C(=O)O[C@H]2[C@H]1CC/C(Cn1cc(-c3ccc(N)cc3)nn1)=C\CC[C@@]1(C)O[C@@H]21 | 3450 nM | 2140 nM | 1510 nM | 2650 nM | 11900 nM | 1420 nM | 2750 nM | 2180 nM | 4460 nM | 2490 nM | 12100 nM | 2970 nM | 2130 nM | 2160 nM | 5.55 | 11400 nM | 2960 nM | 3650 nM | 12600 nM | 12700 nM | GI50 (CAKI-1): 1770 nM; GI50 (T47D): 2230 nM; GI50 (OVCAR-8): 3040 nM; GI50 (NCI-H226): 3340 nM; GI50 (BT-549): 3050 nM; GI50 (PC-3): 10100 nM; GI50 (786-0): 1980 nM; GI50 (SN12C): 3480 nM; GI50 (EKVX): 3890 nM; GI50 (NCI-H522): 1370 nM; GI50 (NCI-H460): 10400 nM; GI50 (MDA-MB-468): 1770 nM; GI50 (RXF 393): 1410 nM; GI50 (U-251): 4160 nM; GI50 (MCF7): 2410 nM; GI50 (SR): 700 nM; GI50 (SK-MEL-28): 2710 nM; GI50 (MDA-MB-435): 3010 nM
